Results: ChEMBL document CHEMBL1132961 (J Med Chem, 2000)

Tests used:
[1] = Concentration which elicits cytotoxicity in 50% of uninfected human lymphocyte derived CEM cells; format: cell-based, CCRF-CEM; settings: uninfected CCRF-CEM cells, read-out: TC50 (the source's name)
Summary of the method: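 Cytotoxicity measured in uninfected human lymphocyte-derived CEM cells by XTT protocol.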

[2] = molecular target: Human immunodeficiency virus type 1 protease (Human immunodeficiency virus 1, UniProt Q72874); assay: Activity of potent nonpeptidic inhibitor against protease
Summary of the method: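 Incubated with 40 µM His-Lys-Ala-Arg-Val-Leu-(p-NO₂-Phe)-Glu-Ala-Nle-Ser-NH₂ in 1.0% DMSO, pH 6.2 MES buffer (DTT, NaCl, EDTA, PEG 8000) for 60 min at 37 °C, then TFA quench. Substrate and product separated by reverse-phase HPLC, read at 220 nm. % control = conversion with inhibitor / conversion without × 100; IC50 derived.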

[3] = test system: Human immunodeficiency virus 1; assay: Effective concentration at which 50% of the HIV-IIIB-infected human lymphocyte-derived CEM cells protected from HIV-1 infection; settings: Human immunodeficiency virus 1, CCRF-CEM

SMILES	IC50 [2] [µM]	EC50 [3] [µM]	CC50 [1] [µM]
Cc1cc(SC2=C(O)OC(C)(CCc3ccc(O)cc3)CC2=O)c(C(C)(C)C)cc1NS(=O)(=O)c1ccccc1 (configuration not stated)	0.0015	5.2	> 100
Cc1cc(SC2=C(O)OC(C)(CCc3ccc(O)cc3)CC2=O)c(C(C)(C)C)cc1NS(=O)(=O)c1ccc(C#N)cc1 (configuration not stated)	0.0021	5	> 100
Cc1cc(SC2=C(O)OC(C)(CCc3ccc(O)cc3)CC2=O)c(C(C)(C)C)cc1OS(=O)(=O)c1ccc(F)cc1 (configuration not stated)	0.0169	6.3	100
Cc1cc(SC2=C(O)OC(CCc3ccc(N)cc3)(C(C)C)CC2=O)c(C(C)(C)C)cc1OS(=O)(=O)c1cccs1 (configuration not stated)	0.0185	6	66
Cc1cc(SC2=C(O)OC(C)(CCc3ccc(O)cc3)CC2=O)c(C(C)(C)C)cc1NS(=O)(=O)c1ccc(C(F)(F)F)cc1 (configuration not stated)	0.0123	3.5	79
Cc1cc(SC2=C(O)OC(CCc3ccc(O)cc3)(C(C)C)CC2=O)c(C(C)(C)C)cc1OS(=O)(=O)N(C)C (configuration not stated)	–	–	70
Cc1cc(SC2=C(O)OC(CCc3ccc(O)cc3)(C(C)C)CC2=O)c(C(C)(C)C)cc1NS(C)(=O)=O (configuration not stated)	0.004	5.3	> 100
Cc1cc(SC2=C(O)OC(CCc3ccccc3)(C(C)C)CC2=O)c(C(C)(C)C)cc1OS(=O)(=O)c1cccnc1 (configuration not stated)	0.014	4.6	65
Cc1cc(SC2=C(O)OC(C)(CCc3ccc(O)cc3)CC2=O)c(C(C)(C)C)cc1NS(=O)(=O)c1ccc(Cl)cc1 (configuration not stated)	0.0035	3.9	71
Cc1cc(SC2=C(O)OC(CCc3ccc(O)cc3)(C(C)C)CC2=O)c(C(C)(C)C)cc1NS(=O)(=O)c1cccnc1 (configuration not stated)	0.0026	5.8	> 100
Cc1cc(SC2=C(O)OC(C)(CCc3ccc(O)cc3)CC2=O)c(C(C)(C)C)cc1N (configuration not stated)	0.013	3.7	> 100
Cc1cc(SC2=C(O)OC(CCc3ccc(O)cc3)(C(C)C)CC2=O)c(C(C)(C)C)cc1N (configuration not stated)	–	1	92
CC(=O)Nc1ccc(S(=O)(=O)Nc2cc(C(C)(C)C)c(SC3=C(O)OC(C)(CCc4ccc(O)cc4)CC3=O)cc2C)cc1 (configuration not stated)	–	55	> 100

Continued, in another order:

IC50 [2] [µM]	EC50 [3] [µM]	SMILES	CC50 [1] [µM]
0.0036	2.4	Cc1cc(SC2=C(O)OC(CCc3ccc(O)cc3)(C3CC3)CC2=O)c(C(C)(C)C)cc1NS(=O)(=O)c1ccccc1 (configuration not stated)	76
0.0013	0.4	Cc1cc(SC2=C(O)OC(CCc3ccc(N)cc3)(C(C)C)CC2=O)c(C(C)(C)C)cc1OS(=O)(=O)c1ccc(C#N)cc1 (configuration not stated)	53
0.0033	1.2	CCNS(=O)(=O)Nc1cc(C(C)(C)C)c(SC2=C(O)OC(CCc3ccccc3)(C(C)C)CC2=O)cc1C (configuration not stated)	77
0.0053	1.6	Cc1cc(SC2=C(O)OC(CCc3ccc(O)cc3)(C(C)C)CC2=O)c(C(C)(C)C)cc1NS(=O)(=O)c1ccc(Cl)cc1 (configuration not stated)	66
–	0.7	CCNS(=O)(=O)Oc1cc(C(C)(C)C)c(SC2=C(O)OC(CCc3ccc(N)cc3)(C(C)C)CC2=O)cc1C (configuration not stated)	83
–	0.8	Cc1cc(SC2=C(O)OC(CCc3ccc(N)cc3)(C(C)C)CC2=O)c(C(C)(C)C)cc1OS(=O)(=O)N(C)C (configuration not stated)	64
0.0036	2.1	Cc1cc(SC2=C(O)OC(CCc3ccccc3)(C(C)C)CC2=O)c(C(C)(C)C)cc1NS(=O)(=O)c1cccs1 (configuration not stated)	61
0.0035	1.6	Cc1cc(SC2=C(O)OC(CCc3ccccc3)(C(C)C)CC2=O)c(C(C)(C)C)cc1NS(=O)(=O)c1cccnc1 (configuration not stated)	76
0.003	1.1	Cc1cc(SC2=C(O)OC(CCc3ccccc3)(C(C)C)CC2=O)c(C(C)(C)C)cc1OS(=O)(=O)Cn1ccnc1 (configuration not stated)	66
–	1	CCNS(=O)(=O)Oc1cc(C(C)(C)C)c(SC2=C(O)OC(CCc3ccc(O)cc3)(C(C)C)CC2=O)cc1C (configuration not stated)	> 100
